# Tests used:
# [1] = tested on: Rattus norvegicus; test: Compound was tested for anticonvulsant activity after Oral Administration into Rats by using MES screen test after 0.5h,dose 12.5 mg/kg; No activity was demonstarted; type: functional, organism-based; parameters: dose 12.5 mg/kg
# How it was run: (§1)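 Rats received the compound orally. […] Rats were tested in the MES screen at 0.25, 0.5, 1, 2 and 4 h. Each value is the number of rats protected out of 4. The test followed NINDS procedures.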
# [2] = tested on: Mus musculus; test: Compound was tested for anticonvulsant activity after intraperitoneal injection into mice by using MES screen test at 1 hr; type: functional; settings: ip
# How it was run: (§2)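 Quantitative intraperitoneal mouse testing in the MES, scPTZ or rotorod neurotoxicity screens at the peak time given for each compound (0.25–2 h). ED50 or TD50 reported in mg/kg with 95% CI and slope (SE).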
# [3] = tested on: Mus musculus; test: Compound was tested for anticonvulsant activity after intraperitoneal injection into mice by using scPTZ screen test after 1 hr; type: functional; settings: ip; how it was run: as §2
# [4] = tested on: Mus musculus; test: Anticonvulsant activity after intraperitoneal injection into mice by using scPTZ screen test after 4 hr; type: functional
# [5] = tested on: Mus musculus; test: Anticonvulsant activity after intraperitoneal injection into mice by using scPTZ screen after 0.5 hr; type: functional
# [6] = Compound was tested for toxicity after oral administration in rat by using neurotoxicity screen test after 0.25-24 hr; type: organism-based; settings: in vivo
# How it was run: (§3)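 Rat neurotoxicity after oral dosing, observed at 0.25, 0.5, 1, 2, 4, 6, 8 and 24 h (8 h omitted for one compound).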
# [7] = tested on: Mus musculus; test: Anticonvulsant activity after intraperitoneal injection into mice measured in a maximal electroshock scree (MES) screen; type: functional
# [8] = tested on: Rattus norvegicus; test: Compound was tested for anticonvulsant activity after Oral Administration into Rats by using MES screen test after 4h,dose 12.5 mg/kg; number of rats out of four which were protected; type: functional; how it was run: as §1
# [9] = tested on: Mus musculus; test: Compound was tested for toxicity after intraperitoneal injection into mice by using toxicity screen test after 4 hr; type: organism-based; settings: in vivo, ip
# How it was run: (§4)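 Mice injected intraperitoneally at 30, 100 and 300 mg/kg and examined 0.5 and 4 h afterwards. Each entry is the minimum dose giving activity (MES protection, scPTZ protection, or rotorod failure for neurotoxicity) in half or more of the mice. Activity is called absent if nothing occurs at 300 mg/kg.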
# [10] = Compound was tested for toxicity after intraperitoneal injection into mice by using neurotoxicity screen test after 4 hr; type: organism-based; settings: mouse, in vivo, ip; how it was run: as §4
# [11] = tested on: Rattus norvegicus; test: Compound was tested for anticonvulsant activity after Oral Administration into rat by using MES screen test after 2 hr; type: functional
# How it was run: (§5)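 Rats dosed orally, typically at 50 mg/kg first, then mostly 12.5 mg/kg (some compounds at 30 mg/kg), and tested by maximal electroshock. Four rats per compound, scored at 0.25, 0.5, 1, 2 and 4 h as the number of rats protected out of 4.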
# [12] = tested on: Rattus norvegicus; test: Compound was tested for anticonvulsant activity after Oral Administration into Rats by using MES screen test after 2h,dose 12.5 mg/kg; number of rats out of four which were protected; type: functional; how it was run: as §1
# [13] = tested on: Mus musculus; test: Toxicity after intraperitoneal injection into mice by using toxicity screen test after 0.5 hr; type: organism-based; settings: in vivo, ip; how it was run: as §4
# [14] = tested on: Rattus norvegicus; test: Compound was tested for anticonvulsant activity after Oral Administration into Rats by using MES screen test after 0.25h,dose 12.5 mg/kg; No activity was demonstarted; type: functional, organism-based; parameters: dose 12.5 mg/kg; how it was run: as §1
# [15] = tested on: Rattus norvegicus; test: Compound was tested for anticonvulsant activity after Oral Administration into Rats by using MES screen test after 1h,dose 12.5 mg/kg; number of rats out of four which were protected; type: functional; how it was run: as §1
# [16] = tested on: Mus musculus; test: Anticonvulsant activity after intraperitoneal injection into mice by using MES screen test after 0.5 hr; type: functional
# [17] = Compound was tested for toxicity after intraperitoneal injection into mice by using neurotoxicity screen test after 0.25 hr; settings: mouse, in vivo, ip
# [18] = Compound was tested for toxicity after oral administration in rat by using neurotoxicity screen test after 0.5 hr; settings: in vivo
# [19] = tested on: Mus musculus; test: Anticonvulsant activity after intraperitoneal injection into mice by using MES screen test after 0.25 hr; type: functional
# [20] = tested on: Mus musculus; test: Compound was tested for anticonvulsant activity after intraperitoneal injection into mice by using scPTZ screen test after 0.25 hr; type: functional; settings: ip; how it was run: as §2
# [21] = tested on: Rattus norvegicus; test: Compound was tested for anticonvulsant activity after Oral Administration into Rats by using MES screen test after 0.5h,dose 50 mg/kg; number of rats out of four which were protected; type: functional; how it was run: as §1
# [22] = tested on: Rattus norvegicus; test: Compound was tested for anticonvulsant activity after Oral Administration into Rats by using MES screen test after 0.25h,dose 50 mg/kg; number of rats out of four which were protected; type: functional; how it was run: as §1
# [23] = tested on: Rattus norvegicus; test: Compound was tested for anticonvulsant activity after Oral Administration into Rats by using MES screen test after 1 hr, dose 50 mg/kg; number of rats out of four which were protected; type: functional; how it was run: as §1
# [24] = tested on: Rattus norvegicus; test: Compound was tested for anticonvulsant activity after Oral Administration into Rats by using MES screen test after 2h,dose 50 mg/kg; number of rats out of four which were protected; type: functional; how it was run: as §1
# [25] = tested on: Rattus norvegicus; test: Compound was tested for anticonvulsant activity after Oral Administration into Rats by using MES screen test after 4h,dose 50 mg/kg; number of rats out of four which were protected; type: functional; how it was run: as §1
# [26] = Protection index = TD50/ED50 (MES); type: ADME; settings: read-out: TI
# [27] = tested on: Mus musculus; test: Compound was tested for anticonvulsant activity after intraperitoneal injection into mice by using MES screen test after 1 hr; type: functional; settings: ip; how it was run: as §2
# [28] = Protection index = TD50/ED50 (MES); settings: mouse, in vivo; read-out: PI
# [29] = tested on: Rattus norvegicus; test: Anticonvulsant activity after oral administration into rats; type: functional; parameters: concentration or dose not given beside the values
# [30] = Compound was tested for toxicity after intraperitoneal injection into mice by using neurotoxicity screen test after 2 hr; type: organism-based; settings: mouse, in vivo, ip; how it was run: as §2
# [31] = Partition coefficient (logP); type: physicochemical; settings: octanol/water
# How it was run: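 Partition between 1-octanol and buffer at pH 7.4, with solutions prepared in 1-octanol before buffer is added. Quantified by UV, using λmax and ε values measured in 1-octanol.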
# [32] = Compound was tested for toxicity after oral administration in rat by using neurotoxicity screen test after 2 hr; type: organism-based; settings: in vivo; how it was run: as §3
# [33] = tested on: Rattus norvegicus; test: Compound was tested for anticonvulsant activity after Oral Administration into Rats by using MES screen test after 0.25h,dose 50 mg/kg; No activity was demonstarted; type: functional, organism-based; parameters: dose 50 mg/kg; how it was run: as §1
# [34] = tested on: Rattus norvegicus; test: Compound was tested for anticonvulsant activity after Oral Administration into Rats by using MES screen test after 4h,dose 50 mg/kg; No activity was demonstarted; type: functional, organism-based; parameters: dose 50 mg/kg; how it was run: as §1
# [35] = tested on: Rattus norvegicus; test: Compound was tested for anticonvulsant activity after Oral Administration into Rats by using MES screen test after 0.5h,dose 50 mg/kg; No activity was demonstarted; type: functional, organism-based; parameters: dose 50 mg/kg; how it was run: as §1
# [36] = tested on: Rattus norvegicus; test: Compound was tested for anticonvulsant activity after Oral Administration into Rats by using MES screen test after 1h,dose 50 mg/kg; No activity was demonstarted; type: functional, organism-based; parameters: dose 50 mg/kg; how it was run: as §1
# [37] = tested on: Rattus norvegicus; test: Compound was tested for anticonvulsant activity after Oral Administration into Rats by using MES screen test after 2h,dose 50 mg/kg; No activity was demonstarted; type: functional, organism-based; parameters: dose 50 mg/kg; how it was run: as §1
# [38] = tested on: Rattus norvegicus; test: Compound was tested for anticonvulsant activity after Oral Administration into Rats by using MES screen test after 0.25h,dose 30 mg/kg; number of rats out of four which were protected; type: functional; how it was run: as §1
# [39] = tested on: Rattus norvegicus; test: Compound was tested for anticonvulsant activity after Oral Administration into Rats by using MES screen test after 4h,dose 30 mg/kg; No activity was demonstarted; type: functional, organism-based; parameters: dose 30 mg/kg; how it was run: as §1
# [40] = tested on: Rattus norvegicus; test: Compound was tested for anticonvulsant activity after Oral Administration into rat by using MES screen test after 0.5 hr; type: functional; how it was run: as §5
# [41] = tested on: Rattus norvegicus; test: Compound was tested for anticonvulsant activity after Oral Administration into Rats by using MES screen test after 0.5h,dose 30 mg/kg; number of rats out of four which were protected; type: functional; how it was run: as §1
# [42] = tested on: Rattus norvegicus; test: Compound was tested for anticonvulsant activity after Oral Administration into Rats by using MES screen test after 2h,dose 30 mg/kg; number of rats out of four which were protected; type: functional; how it was run: as §1
# [43] = tested on: Rattus norvegicus; test: Compound was tested for anticonvulsant activity after Oral Administration into Rats by using MES screen test after 1h,dose 30 mg/kg; number of rats out of four which were protected; type: functional; how it was run: as §1
logP [31],Structure (SMILES),Dose [5],Dose [7],Activity [8],Dose [9],ED50 [11],Activity [12],Dose [13],Activity [14],Activity [15],Dose [16],ED50 [20],other results
,Cc1ccc(Sc2ccc(/C=N/NC(N)=O)cc2)cc1,100 mg/kg,30 mg/kg,4,100 mg/kg,3.65 mg/kg,4,300 mg/kg,No activity,4,30 mg/kg,,Activity [1]: No activity; ED50 [2]: 9.46 mg/kg; ED50 [3]: > 300 mg/kg; Dose [4]: 100 mg/kg; TD50 [6]: > 500 mg/kg; TD50 at 4 h [10]: 197 mg/kg
,CCCC(CCC)C(=O)O [VALPROIC ACID],300 mg/kg,,,,,,,,,,209 mg/kg,TD50 at 0.25 h [17]: 483 mg/kg; TD50 at 0.5 h [18]: 859 mg/kg; ED50 [19]: 287 mg/kg
,NC(=O)N/N=C/c1ccc(Oc2ccc(Br)cc2)cc1,,30 mg/kg,,30 mg/kg,,,300 mg/kg,,,30 mg/kg,,Activity [21]: 4; Activity [22]: 1; Activity [23]: 4; Activity [24]: 4; Activity [25]: 4
2.03,C/C(=N/NC(N)=O)c1ccc(Oc2ccc(F)cc2)cc1,100 mg/kg,30 mg/kg,4,100 mg/kg,3.37 mg/kg,4,300 mg/kg,No activity,4,30 mg/kg,> 80 mg/kg,selectivity ratio [26]: 32.3; ED50 [27]: 11.6 mg/kg; selectivity ratio [28]: 5.22; Activity [29]: 4; TD50 at 2 h [30]: 60.7 mg/kg; TD50 at 2 h [32]: 109 mg/kg
2.07,NC(=O)N/N=C\c1cccc(Oc2ccccc2)c1,,300 mg/kg,,,,,,,,,,Activity [33]: No activity; Activity [34]: No activity; Activity [35]: No activity; Activity [36]: No activity; Activity [37]: No activity
,CC/C(=N/NC(N)=O)c1ccc(Oc2ccccc2)cc1,,100 mg/kg,,100 mg/kg,,,100 mg/kg,,,30 mg/kg,,Activity [38]: 1; Activity [39]: No activity; ED50 [40]: 23.1 mg/kg; Activity [41]: 4; Activity [42]: 3; Activity [43]: 3

# Reference: ChEMBL document CHEMBL1129428 (J Med Chem, 1996)
